Source: ChEMBL document CHEMBL4837222, “Design and synthesis of novel benzothiophene analogs as selective estrogen receptor covalent antagonists against breast cancer” (Eur J Med Chem, 2021)
Active and inactive are the calls of the source. The rule behind the calls is not given here.

Tests used:
MCF7 [1] = assay: Cell cycle arrest in human MCF7 cells assessed as accumulation at S phase at 10 uM measured after 48 hrs by propidium iodide staining based flow cytometric analysis (reference value: 63.32%); type: functional
MCF7 [2] = assay: Cell cycle arrest in human MCF7 cells assessed as accumulation at G0/G1 phase at 5 uM measured after 48 hrs by propidium iodide staining based flow cytometric analysis (reference value: 24.44%); type: functional
MCF7 [3] = assay: Induction of apoptosis in human MCF7 cells assessed as late apoptotic cells at 10 uM incubated for 24 hrs by AnnexinV-FITC/propidium iodide staining based flow cytometric analysis (reference value: 0.7%); type: functional
MCF7 [4] = assay: Cell cycle arrest in human MCF7 cells assessed as accumulation at G0/G1 phase at 1 uM measured after 48 hrs by propidium iodide staining based flow cytometric analysis (reference value: 24.44%); type: functional
MCF7 [5] = assay: Cell cycle arrest in human MCF7 cells assessed as accumulation at S phase at 5 uM measured after 48 hrs by propidium iodide staining based flow cytometric analysis (reference value: 63.32%); type: functional
[6] = Half life in rat plasma; type: ADME, cell-free
MCF7 [7] = assay: Downregulation of ERalpha expression in human MCF7 cells at 5 uM incubated for 24 hrs by DAPI staining based immunofluorescence microscopy; type: functional, cell-based
Procedure, shortened: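 MCF-7 cells on glass slides treated 24 h at 5 µM, washed with PBS and fixed with pre-cooled acetone. ERα immunostained with a red fluorescent label, nuclei counterstained with DAPI; ERα fluorescence intensity quantified.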

[8] = biological target: T1, Estrogen receptor (Homo sapiens) (UniProt P03372); assay: Covalent antagonist activity at ERalpha receptor in human ishikawa cells assessed as suppression of E2-stimulated PGR expression at 0.25 to 10 uM measured after 3 days by RT-PCR analysis; type: cell-based; settings: filed as antagonist, dose 0.25-10 µM, time 3.0 day
T1 sequence (whole entry): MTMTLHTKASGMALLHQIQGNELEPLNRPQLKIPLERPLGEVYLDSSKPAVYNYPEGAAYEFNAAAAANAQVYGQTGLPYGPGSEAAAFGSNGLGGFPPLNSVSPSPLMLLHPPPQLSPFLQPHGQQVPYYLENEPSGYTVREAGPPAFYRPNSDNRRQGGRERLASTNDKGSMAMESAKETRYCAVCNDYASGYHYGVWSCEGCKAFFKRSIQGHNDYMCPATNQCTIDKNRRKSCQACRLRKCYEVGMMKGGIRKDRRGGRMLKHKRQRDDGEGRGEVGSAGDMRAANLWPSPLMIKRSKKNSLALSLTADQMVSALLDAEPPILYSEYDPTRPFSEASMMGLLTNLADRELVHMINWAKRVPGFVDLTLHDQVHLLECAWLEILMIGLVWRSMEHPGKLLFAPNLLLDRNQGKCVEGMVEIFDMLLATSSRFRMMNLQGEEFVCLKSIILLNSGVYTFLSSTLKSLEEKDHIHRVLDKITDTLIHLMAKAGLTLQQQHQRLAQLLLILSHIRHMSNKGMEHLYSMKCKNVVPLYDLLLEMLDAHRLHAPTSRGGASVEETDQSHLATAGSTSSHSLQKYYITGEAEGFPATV
Procedure, shortened: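 Ishikawa cells stimulated with E2 and exposed 3 days to compound at 0.25, 0.5, 1 and 10 µM. PGR mRNA quantified by SYBR Green real-time PCR, normalised to GAPDH, ΔΔCT method.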

MCF7 [9] = assay: Cell cycle arrest in human MCF7 cells assessed as accumulation at G2/M phase at 5 uM measured after 48 hrs by propidium iodide staining based flow cytometric analysis (reference value: 12.24%); type: functional
MCF7 [10] = assay: Cell cycle arrest in human MCF7 cells assessed as accumulation at G2/M phase at 1 uM measured after 48 hrs by propidium iodide staining based flow cytometric analysis (reference value: 12.24%); type: functional
MCF7 [11] = assay: Downregulation of ERalpha expression in human MCF7 cells at 0.5 uM incubated for 24 hrs by Western blot assay; type: functional, cell-based
Procedure, shortened: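 MCF-7 cells were kept in phenol red-free DMEM/F12 with 10% serum for 72 h before plating, then treated at 125, 250 and 500 nM for 24 h. Cells were lysed in RIPA buffer, protein was measured by BCA, and equal amounts were run on 10% SDS-PAGE and transferred to PVDF. ERα band intensity was normalized to GAPDH in each repeat.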

MCF7 [12] = assay: Induction of apoptosis in human MCF7 cells assessed as late apoptotic cells at 1 uM incubated for 24 hrs by AnnexinV-FITC/propidium iodide staining based flow cytometric analysis (reference value: 0.7%); type: functional
[13] = biological target: T1, Estrogen receptor (Homo sapiens); assay: Covalent antagonist activity at ERalpha in human MCF7 cells assessed as decrease in estradiol-induced GREB1 mRNA expression level at 0.25 to 10 uM measured after 24 hrs by RT-PCR analysis; type: cell-based; settings: filed as antagonist, dose 0.25-10 µM
Procedure, shortened: (§1)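 MCF-7 cells stimulated with estradiol, then co-incubated 24 h with compound at 0.25, 0.5, 1 and 10 µM. RNA was reverse-transcribed and GREB1 or TFF1 measured by SYBR Green qPCR: 95 °C 10 min, then 40 cycles of 95 °C 5 s, 60 °C 60 s, 95 °C 15 s. Normalised to GAPDH, ΔΔCT method.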

[14] = biological target: T1, Estrogen receptor (Homo sapiens); assay: Covalent antagonist activity at ERalpha in human MCF7 cells assessed as decrease in estradiol-induced TFF1 mRNA expression level at 0.25 to 10 uM measured after 24 hrs by RT-PCR analysis; type: cell-based; settings: filed as antagonist, dose 0.25-10 µM; procedure, shortened: as §1
Ishikawa = assay: Antiproliferative activity against human Ishikawa cells assessed as reduction in cell growth incubated for 48 hrs by CCK8 assay; type: functional, cell-based
Procedure, shortened: (§2)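 CCK-8 viability assay. Cells seeded at 4000/well in 10% FBS medium for 24 h, then given compound diluted from DMSO stocks into 2% FBS medium at 100, 50, 25, 12.5, 6.25 and 3.125 µM (0.1% DMSO final). After 48 h, CCK-8 was added (0.5 mg/mL) for 2 h at 37 °C and OD450 read. Triplicates; IC50 fitted from mean viability.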

MCF7 [15] = assay: Induction of apoptosis in human MCF7 cells assessed as early apoptotic cells at 1 uM incubated for 24 hrs by AnnexinV-FITC/propidium iodide staining based flow cytometric analysis (reference value: 0.8%); type: functional
MCF7 [16] = assay: Antiproliferative activity against human MCF7 cells assessed as reduction in cell growth incubated for 48 hrs by CCK8 assay; type: functional, cell-based; settings: MCF7, 48 h; procedure, shortened: as §2
MCF7 [17] = assay: Induction of apoptosis in human MCF7 cells assessed as live cells at 1 uM incubated for 24 hrs by AnnexinV-FITC/propidium iodide staining based flow cytometric analysis (reference value: 98.1%); type: functional
MCF7 [18] = assay: Induction of apoptosis in human MCF7 cells assessed as live cells at 10 uM incubated for 24 hrs by AnnexinV-FITC/propidium iodide staining based flow cytometric analysis (reference value: 98.1%); type: functional
MCF7 [19] = assay: Cell cycle arrest in human MCF7 cells assessed as accumulation at G2/M phase at 10 uM measured after 48 hrs by propidium iodide staining based flow cytometric analysis (reference value: 12.24%); type: functional
MCF7 [20] = assay: Induction of apoptosis in human MCF7 cells assessed as early apoptotic cells at 5 uM incubated for 24 hrs by Annexin-V-FITC/propidium iodide staining based flow cytometric analysis (reference value: 0.8%); type: functional

- half-life [6]: 17 h
- inhibition [8]: Active
- inhibition [13]: Dose-Dependent Effect
- inhibition [14]: Dose-Dependent Effect
- IC50 (MCF7 [16]): 7.34 µM
Structure (SMILES): O=C(/C=C/CNCCOc1ccc(Oc2c(-c3ccc(F)cc3)sc3cc(O)ccc23)cc1)N1CCC1
- Activity (MCF7 [1]): 38.75%
- Activity (MCF7 [2]): 37.54%
- Activity (MCF7 [3]): 13.2%
- Activity (MCF7 [4]): 31.21%
- Activity (MCF7 [5]): 46.98%
- inhibition (MCF7 [7]): Active
- Activity (MCF7 [9]): 15.48%
- Activity (MCF7 [10]): 17.36%
- inhibition (MCF7 [11]): Active
- Activity (MCF7 [12]): 1.2%
- IC50 (Ishikawa): 6.56 µM
- Activity (MCF7 [15]): 0.8%
- Activity (MCF7 [17]): 97.8%
- Activity (MCF7 [18]): 73.6%
- Activity (MCF7 [19]): 18.3%
- Activity (MCF7 [20]): 5.3%
